A selection: hits, their analogues and other compounds. The true share with any hit is near 0.99%.
AI-2 QS modul: Vibrio harveyi AI-2 quorum sensing modulators, primary screen, JMH597 strain, luminescence/OD600 ratio; 0.4% of 300,000 active; Vibrio harveyi JMH597 AI-2 luminescence/OD600 ratio, 9 h; active compounds read low; strain lacks LuxN and CqsS sensors; 0 = neutral-control median; activity change, % at 7.5 µM; AID 2094, 2009; in the data active = activity change below about -75%, passing the limit was not always enough;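 also: luminescence divided by OD600 gain over 9 h not by final OD600 alone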
Dyrk1A ADPGlo: rat Dyrk1A kinase inhibitors, primary screen, biochemical, single point, plate reader | ADP-Glo luminescence, NFATc1 peptide | inhibition, % at 12.5 µM | 0.43% of 310,000 active; in the data active = inhibition above about 50%
GSK3A inh: blockers of GSK3A enzyme activity – biochemical, luminescence, cell-free homogeneous, HTS, primary screen; inhibition, % at 10 µM; 0.1% of 320,000 active; GSK-3 alpha kinase, ADP-Glo luminescence, 60 min; Glycogen synthase kinase-3 alpha (Homo sapiens), P49840; AID 2650, 2010;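 active = more than half of replicates show inhibition above 20%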;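 also: GST-tagged GSK-3 alpha with peptide substrate and 25 µM ATP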
Rce1 inhib: yeast Rce1p protease inhibitors, primary screen, biochemical, fluorescence, cell-free homogeneous. CAAX prenyl protease 2 (Saccharomyces cerevisiae (strain ATCC 204508 / S288c)), Q03530. yeast membranes, quenched prenylated peptide cleavage fluorescence. calls only. 0.27% of 290,000 active. AID 2563, 2010;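 active = fall in fluorescence gain of 50% or more versus controls, with final raw signal at or below 3038400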
Target sequence (Q03530 whole entry, looked up): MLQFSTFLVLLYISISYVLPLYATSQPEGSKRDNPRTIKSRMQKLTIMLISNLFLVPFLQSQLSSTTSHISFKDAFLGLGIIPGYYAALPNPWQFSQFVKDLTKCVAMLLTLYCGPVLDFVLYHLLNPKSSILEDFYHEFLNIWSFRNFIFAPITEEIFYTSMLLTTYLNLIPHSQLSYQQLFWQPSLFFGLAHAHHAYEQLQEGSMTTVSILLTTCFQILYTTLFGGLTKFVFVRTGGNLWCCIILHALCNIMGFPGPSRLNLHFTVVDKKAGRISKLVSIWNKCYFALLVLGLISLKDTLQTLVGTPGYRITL
STK33 kinase inh: inhibitors of purified STK33 kinase, primary screen, biochemical, ADP-Glo luminescence, homogeneous, cell-free; Serine/threonine-protein kinase 33 (Homo sapiens), Q9BYT3; MBP phosphorylation; inhibition, % at 10 µM; 0.073% of 320,000 active; AID 2661, 2010;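 active = inhibition at or above 25%, using the most active replicate where run in duplicate; inactive = inhibition below 25%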
GSK3B inh: human GSK3beta kinase inhibitors, primary screen, biochemical, cell-free homogeneous, HTS. 0.038% of 300,000 active. activity score (negative = inhibition), % at 10 µM. Glycogen synthase kinase-3 beta (Homo sapiens), P49841. GST-GSK3beta kinase, ADP-Glo luminescence, 60 min; active compounds read low;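 active = more than half of replicate wells score below -50%, meaning over 50% inhibition versus plate controls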
Target sequence (P49841 whole entry, looked up): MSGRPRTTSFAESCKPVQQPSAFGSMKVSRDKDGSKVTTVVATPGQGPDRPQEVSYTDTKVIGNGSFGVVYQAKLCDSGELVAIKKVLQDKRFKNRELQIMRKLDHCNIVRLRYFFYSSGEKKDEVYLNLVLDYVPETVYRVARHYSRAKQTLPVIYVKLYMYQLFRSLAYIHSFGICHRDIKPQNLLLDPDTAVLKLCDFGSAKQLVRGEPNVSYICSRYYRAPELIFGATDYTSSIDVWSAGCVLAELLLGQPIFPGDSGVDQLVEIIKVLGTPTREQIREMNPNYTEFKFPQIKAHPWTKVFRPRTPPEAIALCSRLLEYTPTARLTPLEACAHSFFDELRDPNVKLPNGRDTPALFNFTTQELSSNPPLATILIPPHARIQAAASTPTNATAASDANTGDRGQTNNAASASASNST
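Assay system: GST-fused GSK3beta enzyme, cell-free / Medium: Tris pH 7.5 buffer with MgCl2, DTT, BSA, heparin / Also added: peptide substrate plus 25 µM ATP (final) / Compound: 10 µM single point / Timing: kinase reaction with compound 60 min at room temperature / Detection: ADP-Glo luminescence / Benchmarks: DMSO neutral wells and GW8510 at 20 µM as positive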
Numbers stand for hits; 0 = inactive; - = not tested or not shown; + = active, no number.

SMILES | AI-2 QS modul | Dyrk1A ADPGlo | GSK3A inh | Rce1 inhib | STK33 kinase inh | GSK3B inh
Cc1c(C(=O)N2CCCCC2CCN2CCCC2=O)oc2c(F)cccc12 (stereo not drawn) | 0 | 0 | 0 | 0 | 0 | 0
Cc1ccc(C(=O)NNC(=S)NC(=O)c2ccccc2)cc1 | -84 | 0 | 0 | 0 | 0 | 0
COc1ccc(CC(=O)OCC(=O)Nc2ccc(Br)cc2)cc1 | 0 | 0 | 0 | + | 0 | 0
CCc1ccccc1NC(=S)N(CCCN(C)C)Cc1cc2cc3c(cc2[nH]c1=O)OCO3 | 0 | 0 | 0 | + | 0 | 0
COc1ccc(CN2CCCCC2C(=O)Nc2ccc(OC)c(OCC(C)C)c2)cc1OC (stereo not drawn) | 0 | 0 | 0 | + | 0 | 0
Cn1c(CN2CCOCC2)c(C#N)c2ccccc21 | 0 | 0 | 0 | + | 0 | 0
CCOC(=O)c1c(NC(=O)C(NCCN(C)C)c2ccccc2)sc2c1CCCC2 (stereo not drawn) | 0 | 0 | 0 | 0 | 0 | 0
COc1ccc(-c2cn3c(n2)CCC3)cc1 | 0 | 0 | 0 | 0 | 0 | 0
Cc1ccc(S(=O)(=O)Nc2ccccc2C(=O)NCC2CCCO2)cc1 (stereo not drawn) | 0 | - | 0 | + | 0 | 0
CC(=O)N1CCc2c(sc(NC(=O)c3ccc([N+](=O)[O-])o3)c2C#N)C1 | 0 | 0 | - | 0 | - | 0
CCCOc1ccc(-c2nc3c(c(=O)[nH]c(=O)n3Cc3ccccc3)n2CCO)cc1OCC | 0 | 0 | 0 | + | 0 | 0
CCN(CC)S(=O)(=O)c1ccc(NC(=S)NC(=O)C2CCC2)cc1 | 0 | - | - | 0 | - | 0
COc1cccc2cc(CC(=O)c3ccc(C)cc3C)c(=O)oc12 | 0 | 0 | 0 | 0 | 0 | 0
Cc1cccc(C)c1NC(=O)CN(C)CC(=O)c1c(N)n(Cc2ccccc2)c(=O)n(C)c1=O | - | - | 0 | - | 0 | -
CC(C)Cn1c(N)c(C(=O)COC(=O)c2cccn2C)c(=O)n(C)c1=O | - | 0 | 0 | - | 0 | -
CCc1cc(N2CCOCC2)cc2c1[nH]c1ccccc12 | 0 | 0 | 0 | + | 0 | 0
O=C(Nc1ccc(OC(F)(F)F)cc1)Oc1ccccc1N1CCOCC1 | 0 | - | 0 | 0 | 0 | 0
CC1CC(C)CN(C(=O)C2CCCN(c3ncnc4c3nc3n4CCCCC3)C2)C1 (stereo not drawn) | -76 | 0 | 0 | 0 | 0 | 0
O=C(NCc1cccnc1)C(=O)c1c[nH]c2ccccc12 | 0 | 0 | 0 | 0 | 0 | 0
Cc1ccc(Sc2ncccc2C(=O)O)cc1 | -79.6 | 0 | 0 | 0 | 0 | 0
C[C@@H](C(=O)OCC(=O)c1ccc(F)c(F)c1)N1C(=O)C2CCCCC2C1=O (stereo partly drawn) | - | 0 | 0 | - | 0 | -
CN(C)c1cc(O)c(C(=S)Nc2ccccc2)c(N(C)C)c1 | 0 | 0 | 0 | + | 0 | 0
CN(C)c1ccc(C(=S)Nc2ccccc2)cc1 | 0 | 0 | 0 | 0 | 0 | 0
COc1ccc(-c2nnc(SCc3ccccc3F)o2)cc1 | 0 | 0 | 0 | 0 | 0 | 0
CSc1ccc(/C=C/C(=O)OCC(=O)NC(C)C)cc1 | 0 | 0 | 0 | + | 0 | 0
SMILES | AI-2 QS modul | Dyrk1A ADPGlo | GSK3A inh | Rce1 inhib | STK33 kinase inh | GSK3B inh
CSc1ccccc1NC(=O)c1cc(-c2cccnc2)nc2ccc(Br)cc12 | 0 | 0 | 0 | 0 | 0 | 0
COc1cc(/C=N/NC(=O)c2sc(N)c(C#N)c2C)cc(Br)c1O | 0 | 0 | 62 | 0 | 0 | 0
O/N=C/c1cn(-c2ccccc2)nc1-c1cccnc1 | 0 | 0 | 71 | 0 | 0 | 0
O=[N+]([O-])c1ccc(N/N=C/c2cccc(O)c2)cc1 | -86 | 0 | 0 | 0 | 0 | 0
CCc1noc(C)c1C(=O)Nc1cc(S(=O)(=O)N2CCOCC2)ccc1N1CCN(CC)CC1 | 0 | 0 | 0 | 0 | 0 | 0
CC(C)N1CCc2c(sc(NC(=O)c3ccc([N+](=O)[O-])o3)c2C(N)=O)C1 | -89.5 | 0 | 0 | 0 | 0 | 0
Cc1ccc(Cl)cc1NC(=O)C1CCCN1S(=O)(=O)c1ccc(-c2ccc(=O)[nH]n2)s1 (stereo not drawn) | 0 | 0 | 0 | 0 | 0 | 0
COc1ccccc1CNC(=O)c1ccccc1NS(C)(=O)=O | 0 | 0 | - | 0 | - | 0
COc1ccc(CC(=O)OCC(=O)Nc2cccc(Br)c2)cc1 | -76 | 0 | 0 | 0 | 0 | 0
Cn1c(=O)n(C)c2cc(NC(=O)CSc3nc4ccccc4c(=O)[nH]3)ccc21 | 0 | 0 | 0 | 0 | 0 | 0
c1ccc2c(-c3cn4ccccc4n3)c[nH]c2c1 | 0 | - | 0 | + | 0 | 0
Cc1ccc(C(=O)NC(=S)Nc2ccccc2C(F)(F)F)cc1 | -87 | 0 | 0 | 0 | 0 | 0
COCc1nnc(NC(=O)CCN2C(=O)c3ccccc3C2=O)s1 | 0 | 0 | - | 0 | 0 | 0
COCc1c(Br)c(C)[nH]c(=O)c1C#N | 0 | 0 | 0 | + | 0 | 0
Cc1ccc(C(=O)CC(=O)COc2ccc(Cl)cc2)cc1 | -79 | 0 | 0 | 0 | 0 | 0
C#CCNC(=O)C1=C[C@H](C2CCCCC2)C[C@H](OCc2ccc(CO)cc2)O1 | 0 | 0 | 0 | 0 | 0 | 0
COc1ccc(C(=O)NNC(=S)NC(=O)c2ccc(OC)cc2)cc1 | 0 | - | 0 | 0 | 0 | 0
COc1cccc(NC(=O)COC(=O)Cc2ccc(Br)cc2)c1 | 0 | - | 0 | 0 | 0 | 0
O=C(Nc1ccc(F)cc1)Oc1ccccc1N1CCOCC1 | 0 | 0 | 0 | + | 0 | 0
Cc1oc2ccc(O)c(CN3CCOCC3)c2c1C(=O)c1ccc(Cl)cc1 | 0 | 0 | 0 | 0 | 0 | 0
CC(C)(CNC(=O)c1cccs1)N1CCOCC1 | - | 0 | 0 | - | 0 | -
O=C(CSc1nnc(NC(=O)c2cccc(F)c2)s1)NC1CCCC1 | 0 | 0 | 0 | 0 | 0 | 0
CC1=C(C(=O)N2CCOCC2)C(c2ccccc2F)C2=C(CC(C)(C)CC2=O)N1 (stereo not drawn) | 0 | 0 | 0 | + | 0 | 0
CC(Sc1nnc(Cc2ccccc2)o1)C(=O)Nc1ccccc1[N+](=O)[O-] (stereo not drawn) | - | 0 | 0 | - | 0 | -
O=C(Nc1ccn(Cc2ccc(Cl)cc2)n1)c1ccccc1 | -87 | - | 0 | 0 | 0 | 0
O=S(=O)(NCCc1ccccc1)c1ccc(Br)s1 | 0 | 0 | 0 | 0 | 0 | 0
Cc1nn2c(NCCN(C)C)c3c(nc2c1-c1ccccc1)CCCC3 | 0 | 0 | 0 | + | 0 | 0
Cc1ccc(C(=O)Nc2cccc(S(=O)(=O)N3CCCC3)c2)o1 | - | - | 0 | - | 0 | -
COc1ccccc1C(=O)Nc1cc(Cl)ccc1O | 0 | 0 | 0 | 0 | 0 | 0

High-throughput results from PubChem BioAssay.
